Measurements of several laboratories.
Protocols differ between the studies behind these lines.
Species: human
Matrix: plasma

| SMILES | conditions | Cmax |
| --- | --- | --- |
| COc1ccc(C[C@@H]2NC(=O)[C@H]([C@@H](C)O)NC(=O)[C@@H]3[C@@H]4CCN3C(=O)[C@@H]3Cc5cn(c6ccc(F)cc56)CCCCCCN(Cc5ccc(cc5)CCNC(=O)[C@]5(C)CCCN5C2=O)C(=O)CCC(=O)N[C@@H](C)C(=O)N[C@H](CNC(=O)CCCCC[N+](C)(C)C)C(=O)N[C@@H](Cc2cccc(c2)CNC(=O)CO4)C(=O)N3)cc1 | oral, 200 mg, single dose | 7.84 nM |
| CN(C)CCc1c[nH]c2ccccc12 | intravenous, 9 mg, healthy volunteers, infusion | 20.8 ng/mL |
| c1cc([C@H]2CC[C@]3(CC2)OO[C@]2(O3)C3CC4CC(C3)CC2C4)ccc1OCCN1CCOCC1 | oral, 400 mg, patients | 732 ng/mL |
| N=C(N)NCCC[C@@H](NC(=O)[C@@H](N)Cc1ccccc1)C(=O)N[C@@H](Cc1ccccc1)C(=O)N[C@@H](CCCCN)C(N)=O | subcutaneous, 5 mg, multiple doses, once daily, patients | 212 ng/mL |
| CC[C@H](C)[C@H](NC(=O)[C@H](CC(C)C)NC(=O)[C@H](Cc1c[nH]c2ccccc12)NC(=O)[C@H](CCC(N)=O)NC(=O)[C@@H](NC(=O)[C@H](Cc1ccccc1)NC(=O)[C@H](C)NC(=O)[C@H](CCCCNC(=O)COCCOCCNC(=O)COCCOCCNC(=O)CC[C@H](NC(=O)CCCCCCCCCCCCCCCCCCC(=O)O)C(=O)O)NC(=O)[C@H](CCC(N)=O)NC(=O)[C@H](C)NC(=O)[C@@H](NC(=O)[C@H](CCCCN)NC(=O)[C@H](CC(=O)O)NC(=O)[C@H](CC(C)C)NC(=O)C(C)(C)NC(=O)[C@@H](NC(=O)[C@H](CO)NC(=O)[C@H](Cc1ccc(O)cc1)NC(=O)[C@H](CC(=O)O)NC(=O)[C@H](CO)NC(=O)[C@@H](NC(=O)[C@H](Cc1ccccc1)NC(=O)[C@@H](NC(=O)CNC(=O)[C@H](CCC(=O)O)NC(=O)C(C)(C)NC(=O)[C@@H](N)Cc1ccc(O)cc1)[C@@H](C)O)[C@@H](C)O)[C@@H](C)CC)[C@@H](C)CC)C(C)C)C(=O)N[C@@H](C)C(=O)NCC(=O)NCC(=O)N1CCC[C@H]1C(=O)N[C@@H](CO)C(=O)N[C@@H](CO)C(=O)NCC(=O)N[C@@H](C)C(=O)N1CCC[C@H]1C(=O)N1CCC[C@H]1C(=O)N1CCC[C@H]1C(=O)N[C@@H](CO)C(N)=O | subcutaneous, 0.5 mg, multiple doses, healthy volunteers | 77.8 ng/mL |
| C=C(C)[C@@H]1CC[C@]2(NCCN3CCS(=O)(=O)CC3)CC[C@]3(C)[C@H](CC[C@@H]4[C@@]5(C)CC=C(C6=CC[C@@](COc7ncccc7C#N)(C(=O)O)CC6)C(C)(C)[C@@H]5CC[C@]43C)[C@@H]12 | oral, 100 mg, single dose, fasted, tablet | 228 ng/mL |
| CC(=C/C=C/C(C)=C/C(=O)O)/C=C1\CCCc2ccccc21 | oral, 20 mg, single dose, fasted, healthy volunteers | ~70 ng/mL |
| Cc1ncc2n1-c1ccc(Cl)cc1C(c1ccccc1F)=NC2 | oral, 2 mg | 10.3 ng/mL |
